Laboratory results: ChEMBL document CHEMBL4373686, “Methyl sulfonamide substituents improve the pharmacokinetic properties of bicyclic 2-pyridone based Chlamydia trachomatis inhibitors” (Medchemcomm, 2019)

System: HeLa 229
Experiment: Cytotoxicity against human HeLa 229 cells assessed as cell viability at 10 uM after 48 hrs resazurin dye based fluorescence method relative to control
Conditions: hela 229, 48 h
How it was run: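 HeLa cells in colorless DMEM with 10% FBS, compound in 0.5% DMSO for 48 h; resazurin added, 3 h at 37 °C, 5% CO2, dark; fluorescence ex 535/em 595 nm; triplicate wells as percent of DMSO control.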

Row | Structure (SMILES) | Activity
1 | COc1c(Cc2cccc3ccccc23)c(N)c(=O)n2c1SCC2C(=O)Nc1ccc(C)cc1 (racemic) | 91%
2 | CC(=O)Nc1c(Cc2cccc3ccccc23)cc(=O)n2c1SCC2C(=O)Nc1ccccc1 (racemic) | 90%
3 | CS(=O)(=O)Nc1c(Cc2cccc3ccccc23)cc(=O)n2c1SCC2c1nc(-c2ccccc2)n[nH]1 (racemic) | 93%
4 | COC(=O)Nc1c(Cc2cccc3ccccc23)cc(=O)n2c1SCC2C(=O)Nc1ccccc1 (racemic) | 88%
5 | COc1c(Cc2cccc(C)c2C)cc(=O)n2c1SCC2C(=O)Nc1ccc(C)cc1 (racemic) | 88%
6 | COc1c(Cc2cccc3ccccc23)cc(=O)n2c1SCC2n1cc(-c2ccccc2)nn1 (racemic) | 87%
7 | COc1c(Cc2cccc(C)c2C)c(N)c(=O)n2c1SCC2C(=O)Nc1ccc(C)cc1 (racemic) | 93%

System: Chlamydia trachomatis
Experiment: (§1) Antibacterial activity against Chlamydia trachomatis 434/Bu serovar L2/ATCC VR-902B in HeLa 229 cells infected with cell lysates from 48 hrs at 1 uM compound treated HeLa 229 cells with Chlamydia trachomatis infection assessed as inhibition of reinfection and measured after 48 hrs post re-infection by DAPI staining based arrayscan automated microscopic method relative to control
Format: functional, organism-based
Conditions: not given
How it was run: (§2)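 HeLa 229 cells infected with C. trachomatis L2 EBs at MOI 0.3–0.5; compound added in RPMI 1 h post infection; 44–48 h, then water lysis. 10-fold serial dilutions of lysate reinfect fresh HeLa; 44–46 h, methanol fixed, anti-Chlamydia/FITC antibody plus DAPI stain, IFUs counted by automated microscopy; % IFU versus DMSO control; three independent experiments, duplicates.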

Row | Structure (SMILES) | inhibition
8 | CC(=O)Nc1c(Cc2cccc3ccccc23)cc(=O)n2c1SCC2C(=O)Nc1ccccc1 (racemic) | 44%
9 | COc1c(Cc2cccc(C)c2C)cc(=O)n2c1SCC2C(=O)Nc1ccc(C)cc1 (racemic) | 71%

System: Chlamydia trachomatis
Experiment: as §1, with “2.5” for “1”
Format: functional, organism-based
Conditions: not given
How it was run: as §2

Row | Structure (SMILES) | inhibition
10 | COc1c(Cc2cccc3ccccc23)c(N)c(=O)n2c1SCC2C(=O)Nc1ccc(C)cc1 (racemic) | 51%
11 | CC(=O)Nc1c(Cc2cccc3ccccc23)cc(=O)n2c1SCC2C(=O)Nc1ccccc1 (racemic) | 3%
12 | CS(=O)(=O)Nc1c(Cc2cccc3ccccc23)cc(=O)n2c1SCC2c1nc(-c2ccccc2)n[nH]1 (racemic) | 20%
13 | COC(=O)Nc1c(Cc2cccc3ccccc23)cc(=O)n2c1SCC2C(=O)Nc1ccccc1 (racemic) | 12%
14 | COc1c(Cc2cccc(C)c2C)cc(=O)n2c1SCC2C(=O)Nc1ccc(C)cc1 (racemic) | 98%
15 | COc1c(Cc2cccc3ccccc23)cc(=O)n2c1SCC2n1cc(-c2ccccc2)nn1 (racemic) | 81%
16 | COc1c(Cc2cccc(C)c2C)c(N)c(=O)n2c1SCC2C(=O)Nc1ccc(C)cc1 (racemic) | 56%
